# Data taken from the M2OR odorant receptor database.
# How the values were obtained:
# Details in all cases: stereoisomer not certain
# UniProt L7N210 = biological target: T1, UniProt L7N210
# T1 sequence (whole entry): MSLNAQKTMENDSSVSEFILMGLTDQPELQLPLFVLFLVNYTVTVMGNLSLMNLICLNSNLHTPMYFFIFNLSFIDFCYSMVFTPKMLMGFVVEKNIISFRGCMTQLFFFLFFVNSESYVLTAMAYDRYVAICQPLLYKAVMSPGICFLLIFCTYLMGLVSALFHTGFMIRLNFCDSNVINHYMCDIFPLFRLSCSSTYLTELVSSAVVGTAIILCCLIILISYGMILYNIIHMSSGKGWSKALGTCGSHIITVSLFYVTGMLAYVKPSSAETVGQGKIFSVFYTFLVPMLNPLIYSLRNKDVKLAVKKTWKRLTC
# Procedure, shortened: (§1)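 Assay methods differ from source to source, frequently being transient luciferase assays in mammalian cell lines. For each receptor–molecule pair, the label responsive (active) applies when the original authors judged the measured signal statistically different from baseline, and non-responsive (inactive) applies otherwise.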
# UniProt Q7TQV4 = biological target: T2, UniProt Q7TQV4
# T2 sequence (whole entry): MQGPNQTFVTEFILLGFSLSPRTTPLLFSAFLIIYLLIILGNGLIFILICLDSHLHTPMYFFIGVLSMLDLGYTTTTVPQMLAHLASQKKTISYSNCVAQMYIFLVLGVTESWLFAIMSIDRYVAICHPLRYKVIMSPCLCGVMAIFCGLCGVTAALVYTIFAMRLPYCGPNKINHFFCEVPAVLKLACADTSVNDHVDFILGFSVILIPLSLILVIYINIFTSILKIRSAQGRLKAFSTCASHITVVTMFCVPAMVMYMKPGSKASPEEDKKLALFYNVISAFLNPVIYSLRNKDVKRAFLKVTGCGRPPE
# Procedure, shortened: as §1
# UniProt Q7TR71 = biological target: T3, UniProt Q7TR71
# T3 sequence (whole entry): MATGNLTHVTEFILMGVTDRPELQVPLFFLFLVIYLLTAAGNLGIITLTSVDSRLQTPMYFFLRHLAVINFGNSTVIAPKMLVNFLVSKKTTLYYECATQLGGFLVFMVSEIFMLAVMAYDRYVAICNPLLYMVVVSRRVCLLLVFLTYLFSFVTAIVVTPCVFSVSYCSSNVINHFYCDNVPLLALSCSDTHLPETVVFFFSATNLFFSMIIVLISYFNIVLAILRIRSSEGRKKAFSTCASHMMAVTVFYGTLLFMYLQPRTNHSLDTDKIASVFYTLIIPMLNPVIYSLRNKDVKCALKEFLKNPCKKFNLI
# Procedure, shortened: as §1
# UniProt Q7TRA3 = biological target: T4, UniProt Q7TRA3
# T4 sequence (whole entry): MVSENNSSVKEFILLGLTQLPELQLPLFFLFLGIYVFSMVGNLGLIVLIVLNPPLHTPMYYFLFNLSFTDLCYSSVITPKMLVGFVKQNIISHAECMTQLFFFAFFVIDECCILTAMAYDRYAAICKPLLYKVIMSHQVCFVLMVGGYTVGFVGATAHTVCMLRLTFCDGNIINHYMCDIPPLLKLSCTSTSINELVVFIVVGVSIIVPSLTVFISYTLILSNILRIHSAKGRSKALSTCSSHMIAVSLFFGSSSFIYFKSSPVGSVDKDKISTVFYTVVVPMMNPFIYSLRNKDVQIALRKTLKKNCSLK
# Procedure, shortened: as §1
# UniProt Q7TRE4 = biological target: T5, UniProt Q7TRE4
# T5 sequence (whole entry): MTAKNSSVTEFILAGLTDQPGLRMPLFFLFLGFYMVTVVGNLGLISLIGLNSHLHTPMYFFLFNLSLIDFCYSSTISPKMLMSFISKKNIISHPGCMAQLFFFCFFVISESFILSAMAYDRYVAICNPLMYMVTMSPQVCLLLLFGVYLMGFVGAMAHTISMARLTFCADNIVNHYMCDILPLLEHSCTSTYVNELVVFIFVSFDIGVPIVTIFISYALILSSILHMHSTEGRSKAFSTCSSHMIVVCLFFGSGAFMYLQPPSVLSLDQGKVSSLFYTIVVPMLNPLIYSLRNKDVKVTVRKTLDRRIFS
# Procedure, shortened: as §1
# UniProt L7N0P5 = biological target: T6, UniProt L7N0P5
# T6 sequence (whole entry): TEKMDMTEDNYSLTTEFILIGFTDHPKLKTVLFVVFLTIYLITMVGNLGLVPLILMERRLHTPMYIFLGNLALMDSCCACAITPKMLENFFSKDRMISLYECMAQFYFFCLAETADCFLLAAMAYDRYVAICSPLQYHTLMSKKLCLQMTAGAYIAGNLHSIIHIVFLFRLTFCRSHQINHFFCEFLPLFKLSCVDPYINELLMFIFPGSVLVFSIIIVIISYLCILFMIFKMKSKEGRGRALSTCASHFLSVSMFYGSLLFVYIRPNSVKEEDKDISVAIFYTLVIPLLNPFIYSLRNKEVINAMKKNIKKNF
# Procedure, shortened: as §1
# UniProt L7MU75 = biological target: T7, UniProt L7MU75
# T7 sequence (whole entry): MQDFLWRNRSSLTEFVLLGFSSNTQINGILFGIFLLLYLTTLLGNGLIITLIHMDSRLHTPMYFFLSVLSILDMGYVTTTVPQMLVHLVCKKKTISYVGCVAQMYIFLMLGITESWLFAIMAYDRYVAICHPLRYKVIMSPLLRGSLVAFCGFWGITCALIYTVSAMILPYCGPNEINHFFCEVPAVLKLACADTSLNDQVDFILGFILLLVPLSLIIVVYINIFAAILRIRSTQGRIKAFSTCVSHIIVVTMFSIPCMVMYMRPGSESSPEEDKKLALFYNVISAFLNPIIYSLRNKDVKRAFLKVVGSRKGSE
# Procedure, shortened: as §1
# UniProt Q3U0P3 = biological target: T8, UniProt Q3U0P3
# T8 sequence (whole entry): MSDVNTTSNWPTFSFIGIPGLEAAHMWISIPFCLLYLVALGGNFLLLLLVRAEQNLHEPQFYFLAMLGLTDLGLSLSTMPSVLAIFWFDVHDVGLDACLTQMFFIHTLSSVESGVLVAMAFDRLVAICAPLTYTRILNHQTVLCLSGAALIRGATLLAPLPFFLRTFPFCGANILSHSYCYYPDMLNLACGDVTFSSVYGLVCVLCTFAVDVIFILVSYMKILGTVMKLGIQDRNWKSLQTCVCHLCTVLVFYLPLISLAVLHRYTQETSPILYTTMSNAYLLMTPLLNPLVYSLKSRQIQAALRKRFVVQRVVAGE
# Procedure, shortened: as §1
# UniProt Q7TQU8 = biological target: T9, UniProt Q7TQU8
# T9 sequence (whole entry): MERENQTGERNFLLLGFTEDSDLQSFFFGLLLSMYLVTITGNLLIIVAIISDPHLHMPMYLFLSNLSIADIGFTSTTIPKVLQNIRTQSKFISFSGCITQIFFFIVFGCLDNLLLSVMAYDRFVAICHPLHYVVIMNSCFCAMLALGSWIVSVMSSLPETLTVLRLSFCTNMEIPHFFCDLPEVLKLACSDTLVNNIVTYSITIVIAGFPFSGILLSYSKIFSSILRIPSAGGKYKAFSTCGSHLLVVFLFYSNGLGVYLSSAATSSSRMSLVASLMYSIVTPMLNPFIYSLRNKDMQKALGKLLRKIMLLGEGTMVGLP
# Procedure, shortened: as §1
# UniProt Q7TR79 = biological target: T10, UniProt Q7TR79
# T10 sequence (whole entry): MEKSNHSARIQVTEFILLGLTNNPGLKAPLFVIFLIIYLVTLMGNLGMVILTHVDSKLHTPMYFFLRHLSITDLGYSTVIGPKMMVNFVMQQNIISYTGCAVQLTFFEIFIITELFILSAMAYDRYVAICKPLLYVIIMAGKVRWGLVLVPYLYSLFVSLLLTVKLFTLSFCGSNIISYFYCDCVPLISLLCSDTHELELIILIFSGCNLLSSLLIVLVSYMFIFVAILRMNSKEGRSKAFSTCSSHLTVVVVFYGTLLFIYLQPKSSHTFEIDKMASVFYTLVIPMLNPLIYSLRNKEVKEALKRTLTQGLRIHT
# Procedure, shortened: as §1
# UniProt Q7TRN9 = biological target: T11, UniProt Q7TRN9
# T11 sequence (whole entry): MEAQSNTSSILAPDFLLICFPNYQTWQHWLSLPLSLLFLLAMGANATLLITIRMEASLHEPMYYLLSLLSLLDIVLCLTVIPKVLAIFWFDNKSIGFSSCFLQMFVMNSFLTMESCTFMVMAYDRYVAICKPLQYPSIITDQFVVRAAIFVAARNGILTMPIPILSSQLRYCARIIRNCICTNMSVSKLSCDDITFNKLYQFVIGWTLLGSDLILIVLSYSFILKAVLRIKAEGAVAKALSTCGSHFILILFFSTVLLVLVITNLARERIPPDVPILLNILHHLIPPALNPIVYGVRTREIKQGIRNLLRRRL
# Procedure, shortened: as §1
# UniProt Q7TRM0 = biological target: T12, UniProt Q7TRM0
# T12 sequence (whole entry): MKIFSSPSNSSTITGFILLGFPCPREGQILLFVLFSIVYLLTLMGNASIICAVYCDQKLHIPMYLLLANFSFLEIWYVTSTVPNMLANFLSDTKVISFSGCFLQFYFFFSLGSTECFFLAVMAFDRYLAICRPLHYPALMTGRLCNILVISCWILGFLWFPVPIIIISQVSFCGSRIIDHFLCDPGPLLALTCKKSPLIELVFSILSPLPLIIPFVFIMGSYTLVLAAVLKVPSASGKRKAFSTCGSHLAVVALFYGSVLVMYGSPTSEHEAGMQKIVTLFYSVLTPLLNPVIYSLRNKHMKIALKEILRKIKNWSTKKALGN
# Procedure, shortened: as §1
smiles,measurement,setting,value
CCCCOC(=O)C(C)OC(=O)CCC (configuration not stated),odorant receptor agonist call,UniProt L7N210,inactive
same,odorant receptor agonist call,UniProt Q7TQV4,inactive
same,odorant receptor agonist call,UniProt Q7TR71,inactive
same,odorant receptor agonist call,UniProt Q7TRA3,inactive
same,odorant receptor agonist call,UniProt Q7TRE4,inactive
CCc1nccnc1OC,odorant receptor agonist call,UniProt L7N0P5,active
CCCO,odorant receptor agonist call,UniProt L7MU75,inactive
same,odorant receptor agonist call,UniProt L7N210,inactive
same,odorant receptor agonist call,UniProt Q3U0P3,inactive
same,odorant receptor agonist call,UniProt Q7TQU8,inactive
same,odorant receptor agonist call,UniProt Q7TR79,inactive
CCCCCO,odorant receptor agonist call,UniProt L7MU75,inactive
same,odorant receptor agonist call,UniProt L7N210,inactive
same,odorant receptor agonist call,UniProt Q7TQV4,inactive
same,odorant receptor agonist call,UniProt Q7TR71,inactive
same,odorant receptor agonist call,UniProt Q7TRA3,inactive
same,odorant receptor agonist call,UniProt Q7TRE4,inactive
same,odorant receptor agonist call,UniProt Q7TRN9,inactive
O=C(OCc1ccccc1)c1ccccc1O,odorant receptor agonist call,UniProt L7MU75,inactive
same,odorant receptor agonist call,UniProt L7N210,inactive
same,odorant receptor agonist call,UniProt Q3U0P3,inactive
same,odorant receptor agonist call,UniProt Q7TQU8,inactive
same,odorant receptor agonist call,UniProt Q7TR79,inactive
CCCCCCC(=O)[O-].[H+],odorant receptor agonist call,UniProt L7MU75,inactive
same,odorant receptor agonist call,UniProt L7N210,inactive
same,odorant receptor agonist call,UniProt Q7TQV4,inactive
same,odorant receptor agonist call,UniProt Q7TR71,inactive
same,odorant receptor agonist call,UniProt Q7TRA3,inactive
same,odorant receptor agonist call,UniProt Q7TRE4,inactive
same,odorant receptor agonist call,UniProt Q7TRM0,inactive
same,odorant receptor agonist call,UniProt Q7TRN9,active
CCCC(C)=O,odorant receptor agonist call,UniProt L7MU75,inactive
same,odorant receptor agonist call,UniProt L7N210,inactive
same,odorant receptor agonist call,UniProt Q7TQV4,inactive
same,odorant receptor agonist call,UniProt Q7TR71,inactive
same,odorant receptor agonist call,UniProt Q7TRA3,inactive
same,odorant receptor agonist call,UniProt Q7TRE4,inactive
